From ChEMBL document CHEMBL1135495, “New p-methylsulfonamido phenylethylamine analogues as class III antiarrhythmic agents: design, synthesis, biological assay, and 3D-QSAR analysis” (2002)

What was measured:
Cavia porcellus [1] = species on record: Cavia porcellus; assay: (§1) Percent change for delaying effective refractory period (ERP) in guinea pig at 10e-5 M concentration; type: functional
How it was run: (§2)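 Isolated atria, left atria preloaded 10 mN and paced at 1 s⁻¹ with square-wave pulses at twice-threshold voltage. ERP was measured by paired electrical stimulation after a 1 h Tyrode's equilibration with washouts every 15 min. Drug was added cumulatively at 15 min intervals, with final concentrations rising geometrically. ERP was read 10 min after each addition.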

Cavia porcellus [2] = species on record: Cavia porcellus; assay: Percent change of force of constriction measured in guinea pig at 10e-5 M concentration; type: functional
How it was run: (§3)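 Left atria under 10 mN preload, driven at 1 s⁻¹ by square-wave pulses at twice-threshold voltage. Isometric contractions were recorded via a strain gauge after a 1 h Tyrode's equilibration. Cumulative drug additions were made every 15 min, with final concentrations rising geometrically. The inotropic effect was determined 10 min after each addition.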

Cavia porcellus [3] = species on record: Cavia porcellus; assay: Effective concentration for delaying effective refractory period (ERP) 10 ms in guinea pig; type: functional; how it was run: as §2
Cavia porcellus [4] = species on record: Cavia porcellus; assay: Percent change in heart rate measured in guinea pig at 10e-5 M concentration; type: functional
How it was run: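 Spontaneously beating right atria, with contractions recorded in parallel to give beating rate. Tissue equilibrated 1 h in Tyrode's, washed every 15 min. Drug was added to the bath cumulatively at 15 min intervals in geometrically increasing final concentrations. The chronotropic effect was read 10 min after each addition.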

Cavia porcellus [5] = species on record: Cavia porcellus; assay: Percent change of force of constriction measured in guinea pig at 10e-5 M concentration; N means No effect.; type: functional; how it was run: as §3
Cavia porcellus [6] = species on record: Cavia porcellus; assay: Percent change of force of constriction measured in guinea pig at 10e-5 M concentration; Nf means No effect.; type: functional; how it was run: as §3
Cavia porcellus [7] = species on record: Cavia porcellus; assay: Effective concentration for delaying effective refractory period (ERP) 10 ms in guinea pig; N means No effect at 10E-5 M; type: functional; how it was run: as §2
Cavia porcellus [8] = species on record: Cavia porcellus; assay: as §1; type: functional, organism-based; how it was run: as §2
Cavia porcellus [9] = species on record: Cavia porcellus; assay: Percent change for delaying effective refractory period (ERP) in guinea pig at 10e-5 M concentration; N means No effect.; type: functional; how it was run: as §2
Cavia porcellus [10] = species on record: Cavia porcellus; assay: No effect was observed for ERP at 10x (10e-5) M concentration; N means No effect at 10E-5 M; type: functional; how it was run: as §2

Row | SMILES | Delta ERP (Cavia porcellus [1]) [%] | Delta FC (Cavia porcellus [2]) [%] | C (Cavia porcellus [3]) [µM] | Delta HR (Cavia porcellus [4]) [%] | N (Cavia porcellus [5]) | N (Cavia porcellus [6]) | N (Cavia porcellus [7]) | N (Cavia porcellus [8]) | N (Cavia porcellus [9]) | N (Cavia porcellus [10])
1 | CS(=O)(=O)Nc1ccc(CCNCCOc2ccc(NS(C)(=O)=O)cc2)cc1 [N-DESMETHYLDOFETILIDE] | 9.39 | 33.7 | 0.023 | -23.8 | – | – | – | – | – | –
2 | C=CCN(CCOc1ccc(NS(C)(=O)=O)cc1)CCc1ccc(NS(C)(=O)=O)cc1 | 12.4 | – | 0.267 | -5.26 | No effect | – | – | – | – | –
3 | C=CCN(CCOc1cccc2ccccc12)CCc1ccc(NS(C)(=O)=O)cc1 | 9.77 | 16.7 | 0.315 | -15.2 | – | – | – | – | – | –
4 | CS(=O)(=O)N(c1ccc(CCN(Cc2ccccc2)Cc2ccccc2)cc1)S(C)(=O)=O | 9.56 | – | 0.653 | -16 | No effect | – | – | – | – | –
5 | CS(=O)(=O)Nc1ccc(CCN(CCOc2ccc(NS(C)(=O)=O)cc2)CCOc2ccc(NS(C)(=O)=O)cc2)cc1 | 13.5 | 20 | 0.383 | -26.7 | – | – | – | – | – | –
6 | Cc1ccc(CN(CCc2ccc(N(S(C)(=O)=O)S(C)(=O)=O)cc2)Cc2ccccc2)cc1 | 5.71 | 25 | 0.62 | 16 | – | – | – | – | – | –
7 | CN(CCOc1cccc2ccccc12)CCc1ccc(N(S(C)(=O)=O)S(C)(=O)=O)cc1 | 12 | – | 0.203 | -20.7 | No effect | – | – | – | – | –
8 | CN(CCc1ccc(N(S(C)(=O)=O)S(C)(=O)=O)cc1)C1CCCCC1 | 6.24 | – | 4.39 | -8.36 | – | No effect | – | – | – | –
9 | CS(=O)(=O)Nc1ccc(CCN(CCOc2ccc(NS(C)(=O)=O)cc2)S(C)(=O)=O)cc1 | – | 16.7 | – | -18.8 | – | – | No effect at 10E-5 M | No effect at 10E-5 M | – | –
10 | CS(=O)(=O)Nc1ccc(CCN(CCOc2ccc(NS(C)(=O)=O)cc2)Cc2ccc(Cl)cc2)cc1 | 9.29 | 20 | 0.037 | -40.6 | – | – | – | – | – | –
11 | COc1ccc(CN(CCc2ccc(NS(C)(=O)=O)cc2)Cc2ccc(Cl)cc2)cc1 | 19.3 | 15 | 0.068 | -9.09 | – | – | – | – | – | –
12 | CN(CCc1ccc(NS(C)(=O)=O)cc1)Cc1ccccc1 | 12.2 | 16.7 | 0.372 | -20 | – | – | – | – | – | –
13 | CC(=O)N(CCOc1ccc(NS(C)(=O)=O)cc1)CCc1ccc(NS(C)(=O)=O)cc1 | 16.9 | 17.5 | 0.021 | -20.6 | – | – | – | – | – | –
14 | COc1ccc(CN(CCc2ccc(N(S(C)(=O)=O)S(C)(=O)=O)cc2)Cc2ccccc2)cc1 | 9.09 | -20 | 0.79 | -27.3 | – | – | – | – | – | –
15 | CS(=O)(=O)Nc1ccc(CCN(Cc2ccccc2)Cc2ccc(Cl)cc2)cc1 | 14.5 | 25 | 1.05 | 16 | – | – | – | – | – | –
16 | COc1ccc(CN(CCOc2ccc(NS(C)(=O)=O)cc2)CCc2ccc(NS(C)(=O)=O)cc2)cc1 | 12.1 | 14.3 | 0.21 | -25.8 | – | – | – | – | – | –
17 | CS(=O)(=O)Nc1ccc(CCN(CCOc2cccc3ccccc23)C(=O)c2ccccc2)cc1 | 5.33 | 33.3 | 8.67 | -20 | – | – | – | – | – | –
18 | COc1ccccc1CN(CCc1ccc(NS(C)(=O)=O)cc1)Cc1ccccc1 | 10.9 | -14.3 | 0.141 | -28.2 | – | – | – | – | – | –

Row | SMILES | Delta ERP (Cavia porcellus [1]) [%] | Delta FC (Cavia porcellus [2]) [%] | C (Cavia porcellus [3]) [µM] | Delta HR (Cavia porcellus [4]) [%] | N (Cavia porcellus [5]) | N (Cavia porcellus [6]) | N (Cavia porcellus [7]) | N (Cavia porcellus [8]) | N (Cavia porcellus [9]) | N (Cavia porcellus [10])
19 | C=CCN(CCOc1cccc2ccccc12)CCc1ccc(N(S(C)(=O)=O)S(C)(=O)=O)cc1 | – | 16.7 | – | -8.33 | – | – | No effect | – | No effect | –
20 | CN(CCOc1ccc(NS(C)(=O)=O)cc1)CCc1ccc(NS(C)(=O)=O)cc1 [DOFETILIDE] | 24 | 17.1 | 0.011 | -30 | – | – | – | – | – | –
21 | CN(CCOc1cccc2ccccc12)CCc1ccc(NS(C)(=O)=O)cc1 | 20.2 | 20.3 | 0.293 | -28.5 | – | – | – | – | – | –
22 | CS(=O)(=O)Nc1ccc(CCN(Cc2ccccc2)Cc2ccccc2)cc1 | 16.1 | – | 0.27 | -25 | No effect | – | – | – | – | –
23 | CC(=O)N(CCOc1cccc2ccccc12)CCc1ccc(NS(C)(=O)=O)cc1 | 58.4 | -37.9 | 0.05 | -46.2 | – | – | – | – | – | –
24 | CS(=O)(=O)N(c1ccc(CCN(Cc2ccccc2)Cc2ccc3c(c2)OCO3)cc1)S(C)(=O)=O | 9.46 | -20 | 0.38 | -18.3 | – | – | – | – | – | –
25 | CS(=O)(=O)Nc1ccc(CCN(CCOc2ccc(NS(C)(=O)=O)cc2)C(=O)c2ccccc2)cc1 | 19 | 25 | 0.039 | -28.4 | – | – | – | – | – | –
26 | CN(CCc1ccc(NS(C)(=O)=O)cc1)Cc1ccc(Cl)cc1 | 7.06 | 8.33 | 2.24 | -14.5 | – | – | – | – | – | –
27 | CN(CCc1ccc(NS(C)(=O)=O)cc1)Cc1ccc2c(c1)OCO2 | 6.16 | 17.2 | 0.89 | -15.3 | – | – | – | – | – | –
28 | COc1ccc(CN(CCc2ccc(NS(C)(=O)=O)cc2)C(C)=O)cc1 | – | 14.3 | – | -18.2 | – | – | No effect | – | No effect | –
29 | CN(CCc1ccc(NS(C)(=O)=O)cc1)C1CCCCC1 | 6.45 | 8.33 | 4.79 | -8 | – | – | – | – | – | –
30 | CS(=O)(=O)Nc1ccc(CCN(CCOc2cccc3ccccc23)Cc2ccccc2)cc1 | – | 25 | – | -31.8 | – | – | No effect | – | No effect | –
31 | Cc1ccc(CN(C)CCc2ccc(N(S(C)(=O)=O)S(C)(=O)=O)cc2)cc1 | 12.6 | -11.8 | 0.953 | -15.4 | – | – | – | – | – | –
32 | COc1ccc(CN(CCc2ccc(NS(C)(=O)=O)cc2)C(=O)c2ccccc2)cc1 | 6.33 | 33.3 | 6.18 | -3.7 | – | – | – | – | – | –
33 | CS(=O)(=O)N(c1ccc(CCN(CCOc2cccc3ccccc23)Cc2ccccc2)cc1)S(C)(=O)=O | – | 25 | – | -17.9 | – | – | – | – | No effect | No effect
34 | CS(=O)(=O)Nc1ccc(CCN(CCOc2ccc(NS(C)(=O)=O)cc2)Cc2ccccc2)cc1 | 17.5 | 24.8 | 0.016 | -32 | – | – | – | – | – | –
35 | COc1ccc(CN(C)CCc2ccc(N(S(C)(=O)=O)S(C)(=O)=O)cc2)cc1 | 8.7 | 25 | 1.17 | -19.2 | – | – | – | – | – | –
36 | COc1ccccc1CN(C)CCc1ccc(NS(C)(=O)=O)cc1 | 15.6 | 38.3 | 0.155 | -26.7 | – | – | – | – | – | –
